Assay results: ChEMBL document CHEMBL3393006, “A new iridoid, verbascoside and derivatives with inhibitory activity against Taq DNA polymerase” (Bioorg Med Chem Lett, 2015)
Active and inactive are the calls of the source. No cut-off for these calls is given here.

Test system: Thermus aquaticus
Test: (§1) Inhibition of Thermus aquaticus DNA polymerase by PCR analysis
Method in brief: (§2)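 Taq DNA polymerase (2.5 U) run in PCR mix of 40 mM Tris-acetate pH 8.3, 15 mM MgCl2, […], 2.5 mM each dNTP. Compounds were dissolved in DMSO and tested at varying concentrations, with 1:2 serial dilutions. Cycling was 35 cycles: 95 °C 1 min, 56 °C annealing, 72 °C 90 s. Read-out was densitometry of ethidium bromide-stained agarose gel bands. IC50 was interpolated from plots of activity versus inhibitor concentration.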

inhibition | Compound
inactive | CC(=O)OC[C@H]1O[C@@H](O[C@@H]2OC=C[C@H]3[C@@H](OC(C)=O)[C@@H]4O[C@]4(COC(C)=O)[C@@H]23)[C@H](O)[C@@H](O)[C@@H]1O
inactive | CC(=O)OC[C@H]1O[C@@H](O[C@@H]2OC=C[C@H]3[C@@H](OC(C)=O)[C@@H]4O[C@]4(COC(C)=O)[C@@H]23)[C@H](OC(C)=O)[C@@H](OC(C)=O)[C@@H]1OC(C)=O
inactive | CC(C)(C)[Si](OC[C@H]1O[C@@H](O[C@@H]2OC=C[C@H]3[C@@H](O[Si](c4ccccc4)(c4ccccc4)C(C)(C)C)[C@@H]4O[C@]4(CO[Si](c4ccccc4)(c4ccccc4)C(C)(C)C)[C@@H]23)[C@H](O)[C@@H](O)[C@@H]1O)(c1ccccc1)c1ccccc1
inactive | CC(=O)OC[C@]12O[C@H]1[C@H](O)[C@@H]1C=CO[C@@H](O[C@@H]3O[C@H](CO)[C@@H](O)[C@H](O)[C@H]3O)[C@@H]12
inactive | CC(C)(C)[Si](OC[C@H]1O[C@@H](O[C@@H]2OC=C[C@H]3[C@@H](O[Si](c4ccccc4)(c4ccccc4)C(C)(C)C)[C@@H]4O[C@]4(CO[Si](c4ccccc4)(c4ccccc4)C(C)(C)C)[C@@H]23)[C@H](O)[C@@H](O[Si](c2ccccc2)(c2ccccc2)C(C)(C)C)[C@@H]1O)(c1ccccc1)c1ccccc1
inactive | O=C(OC[C@H]1O[C@@H](O[C@@H]2OC=C[C@H]3[C@@H](OC(=O)c4ccccc4)[C@@H]4O[C@]4(COC(=O)c4ccccc4)[C@@H]23)[C@H](O)[C@@H](OC(=O)c2ccccc2)[C@@H]1OC(=O)c1ccccc1)c1ccccc1

Molecular target: not listed separately
Test: as §1
Method in brief: as §2

IC50 | Compound
78.1 µM | CC(C)(C)[Si](C)(C)OC[C@]12O[C@H]1[C@H](O[Si](C)(C)C(C)(C)C)[C@@H]1C=CO[C@@H](O[C@@H]3O[C@H](CO)[C@@H](O)[C@H](O)[C@H]3O)[C@@H]12
21.6 µM | OCC1O[C@@H](O[C@@H]2OC=C[C@H]3[C@@H](O)[C@@H]4O[C@]4(CO)[C@@H]23)C(O)C(O)[C@@H]1O (single isomer, unassigned)
5.57 µM | CC(C)(C)[Si](C)(C)OC[C@H]1O[C@@H](O[C@@H]2OC=C[C@H]3[C@@H](O[Si](C)(C)C(C)(C)C)[C@@H]4O[C@]4(CO[Si](C)(C)C(C)(C)C)[C@@H]23)[C@H](O)[C@@H](O)[C@@H]1O
